Results from ChEMBL document CHEMBL4402581, “Monohydrazone Based G-Quadruplex Selective Ligands Induce DNA Damage and Genome Instability in Human Cancer Cells” (J Med Chem, 2020).
pIC50: −log10 of the molar value. The source made the active and inactive calls. The rule behind the calls is not given here.

Experiments:
[1] = Effect on hairpin-duplex DNA architecture at 10 mol.equiv by circular dichroism spectral analysis
How it was run: (§1)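 CD spectra of 15 μM G4s or 30 μM hairpin in 20 mM K phosphate pH 7.0 with 5 mM KCl, after annealing. Recorded at 20 °C over 230–360 nm, three scans averaged, buffer baseline subtracted. Ligand was added at 10 mol equiv to the folded DNA from a 10 mM DMSO stock.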

Quadruplex DNA [2] = experiment: Effect on c-Kit1 G4 quadruplex DNA architecture at 10 mol.equiv by circular dichroism spectral analysis; type: nucleic-acid assay; how it was run: as §1
Quadruplex DNA [3] = experiment: Effect on c-Kit2 G4 quadruplex DNA architecture at 10 mol.equiv by circular dichroism spectral analysis; type: nucleic-acid assay; how it was run: as §1
Quadruplex DNA [4] = experiment: Stabilization of human Tel23 G4 quadruplex DNA assessed as change in melting temperature at 10 mol.equiv by circular dichroism melting assay; type: nucleic-acid assay
How it was run: (§2)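 CD melting from 20 to 100 °C at 1 °C/min, monitored at 264 nm (c-Kit1, c-Kit2, c-Myc, Tel23-p), 287 nm (Tel23-h) or 280 nm (hairpin). Ligand was at 10 mol equiv with folded DNA (15 μM G4, 30 μM hairpin). ΔTm is Tm with ligand minus Tm without, from curve fits, averaged over triplicates.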

Quadruplex DNA [5] = experiment: Effect on human Tel23 G4 quadruplex DNA architecture at 10 mol.equiv by circular dichroism spectral analysis; type: nucleic-acid assay; how it was run: as §1
Quadruplex DNA [6] = experiment: Stabilization of c-Myc G4 quadruplex DNA assessed as change in melting temperature at 10 mol.equiv by circular dichroism melting assay; type: nucleic-acid assay; how it was run: as §2
Quadruplex DNA [7] = experiment: Stabilization of parallel Tel23 G4 quadruplex DNA assessed as change in melting temperature at 10 mol.equiv by circular dichroism melting assay; type: nucleic-acid assay; how it was run: as §2
[8] = Stabilization of hairpin-duplex DNA assessed as change in melting temperature at 10 mol.equiv by circular dichroism melting assay; how it was run: as §2
Quadruplex DNA [9] = experiment: Stabilization of c-Kit2 G4 quadruplex DNA assessed as change in melting temperature at 10 mol.equiv by circular dichroism melting assay; type: nucleic-acid assay; how it was run: as §2
Quadruplex DNA [10] = experiment: Stabilization of c-Kit1 G4 quadruplex DNA assessed as change in melting temperature at 10 mol.equiv by circular dichroism melting assay; type: nucleic-acid assay; how it was run: as §2
Quadruplex DNA [11] = experiment: Effect on parallel Tel23 G4 quadruplex DNA architecture at 10 mol.equiv by circular dichroism spectral analysis; type: nucleic-acid assay; how it was run: as §1
Quadruplex DNA [12] = experiment: Effect on c-Myc G4 quadruplex DNA architecture at 10 mol.equiv by circular dichroism spectral analysis; type: nucleic-acid assay; how it was run: as §1
Quadruplex DNA [13] = experiment: Stabilization of G4 quadruplex DNA in human U2OS cells assessed as increase in number of G4 foci at 10 uM incubated for 24 hrs by immunofluorescence microscopy; type: cell-based
Quadruplex DNA [14] = experiment: Stabilization of G4 quadruplex DNA in human U2OS cells assessed as TRF2 foci per cell at 10 uM incubated for 24 hrs by immunofluorescence microscopy (reference value: 15.8 +/- 2.6%); type: cell-based
Quadruplex DNA [15] = experiment: Stabilization of G4 quadruplex DNA in human U2OS cells assessed as colocalization of TRF2/[…] foci at 10 uM incubated for 24 hrs by immunofluorescence microscopy (reference value: 18.4 +/- 2.81%); type: cell-based
U2OS [16] = experiment: Induction of genome instability in human U2OS cells assessed as increase in micronuclei formation at 10 uM incubated for 24 hrs by immunofluorescence microscopy; type: functional, cell-based
How it was run: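 U2OS cells were treated for 24 h, fixed in 4% paraformaldehyde, permeabilized with 0.5% Triton X-100, and stained with DAPI. Micronuclei were counted per 100 cells.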

U2OS [17] = experiment: Induction of DNA:RNA hybrid formation in human U2OS cells assessed as increase in R loop formation at 10 uM incubated for 30 mins by S9.6 immunofluorescence microscopy; type: functional, cell-based
How it was run: (§3)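 U2OS cells were treated at 10 μM for 5–60 min, 24 h after seeding, then fixed in cold methanol and permeabilized with acetone. Stained with S9.6 antibody and anti-nucleolin. The nucleolar signal was subtracted from total nuclear S9.6 fluorescence, and values were normalized to the untreated mean; two biological replicates.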

HeLa [18] = experiment: Cytotoxicity against human HeLa cells assessed as reduction in cell viability incubated for 24 hrs followed by 48 hrs of recovery in drug free medium by MTT assay; type: functional, cell-based
How it was run: (§4)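 Cells grown in DMEM with 10% FBS and 1% glutamine at 37 °C, 5% CO2, and seeded 25 × 10^4 per well. Treatment began 24 h after seeding and lasted 1 or 24 h, followed by 48 h in drug-free medium. MTT was added for 1 h at 37 °C, then DMSO solubilization and absorbance at 595 nm. IC50 came from linear regression; two independent experiments, each in triplicate.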

U2OS [19] = experiment: Induction of DNA damage in human U2OS cells assessed as increase in gammaH2AX phosphorylation at S139 at 10 uM incubated for 4 hrs by immunofluorescence microscopy; type: functional, cell-based
How it was run: (§5)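 U2OS cells were treated with 10 μM for 4 h, pre-extracted 3 min with CSK buffer containing 0.5% Triton X-100, and fixed in 2% paraformaldehyde. Co-stained 1 h for 53BP1 and γH2AX, with DAPI counterstain. Foci were counted per nucleus and normalized to the untreated mean, across three biological replicates.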

HeLa [20] = experiment: Cytotoxicity against human HeLa cells assessed as reduction in cell viability incubated for 1 hr followed by 48 hrs of recovery in drug free medium by MTT assay; type: functional, cell-based; how it was run: as §4
U2OS [21] = experiment: Induction of DNA damage in human U2OS cells assessed as increase in phosphorylated 53BPI foci colocalization with gammaH2AX foci at 10 uM incubated for 4 hrs by immunofluorescence microscopy; type: functional, cell-based; how it was run: as §5
U2OS [22] = experiment: Cytotoxicity against human U2OS cells assessed as reduction in cell viability incubated for 1 hr followed by 48 hrs of recovery in drug free medium by MTT assay; type: functional, cell-based; how it was run: as §4
U2OS [23] = experiment: Induction of DNA:RNA hybrid formation in human U2OS cells assessed as increase in R loop formation at 10 uM incubated for 60 mins by S9.6 immunofluorescence microscopy; type: functional, cell-based; how it was run: as §3
U2OS [24] = experiment: Cytotoxicity against human U2OS cells assessed as reduction in cell viability incubated for 24 hrs followed by 48 hrs of recovery in drug-free medium by MTT assay; type: functional, cell-based; how it was run: as §4

Compound	Activity [1]	Activity (Quadruplex DNA [2])	Activity (Quadruplex DNA [3])	Activity (Quadruplex DNA [4])	Activity (Quadruplex DNA [5])	Activity (Quadruplex DNA [6])	Activity (Quadruplex DNA [7])	ΔTm [8]	Activity (Quadruplex DNA [9])	Activity (Quadruplex DNA [10])	Activity (Quadruplex DNA [11])	Activity (Quadruplex DNA [12])	further results
COc1cc2c(/C=N/NC(=N)N)c(Cl)n(C)c2cc1C	inactive	inactive	inactive	Active	inactive	Active	Active	> 2 °C	Active	Active	inactive	inactive	
CN(C)c1ccc(Nc2c3ccc(NC(=O)CCN4CCCC4)cc3nc3cc(NC(=O)CCN4CCCC4)ccc23)cc1													Activity (Quadruplex DNA [13]): Active; Activity (Quadruplex DNA [14]): 19.1%; Activity (Quadruplex DNA [15]): 15.2%
Cc1cc2c(cc1O)/C(=C\c1cccc(/C=N/NC3=NCCN3)c1)C(=O)N2	inactive	inactive	inactive	Active	inactive	Active	Active		Active	Active	inactive	inactive	Activity [8]: Active
Cc1cc2c(cc1O)/C(=C\c1cccc(/C=N/NC(=N)N)c1)C(=O)N2	inactive	inactive	inactive	Active	inactive	Active	Active	> 2 °C	Active	Active	inactive	inactive	
N=C(N)N/N=C/c1c(Cl)n(C/C=C/c2ccccc2)c2ccccc12	inactive	inactive	inactive	Active	inactive	Active	Active		Active	Active	inactive	inactive	Activity [8]: Active
N=C(N)N/N=C/c1cn(C/C=C/c2ccccc2)c2ccccc12	inactive	inactive	inactive	Active	inactive	Active	Active		Active	Active	inactive	inactive	Activity [8]: Active
O=C1Nc2c(ccc3ccccc23)/C1=C\c1cccc(/C=N/NC2=NCCN2)c1	inactive	inactive	inactive	Active	inactive	Active	Active	> 2 °C	Active	Active	inactive	inactive	
Nc1ccn2c(/C=N/NC3=NCCN3)c(-c3ccccc3)nc2n1	inactive	inactive	inactive	Active	inactive	Active	Active	> 2 °C	Active	Active	inactive	inactive	
O=C1Nc2ccc(Cl)cc2/C1=C\c1cccc(/C=N/NC2=NCCN2)c1	inactive	inactive	inactive	Active	inactive	Active	Active	> 2 °C	Active	Active	inactive	inactive	
COc1cc2c(/C=N/NC(=N)N)c[nH]c2cc1C	inactive	inactive	inactive	Active	inactive	Active	Active	> 2 °C	Active	Active	inactive	inactive	
N=C(N)N/N=C/c1cn(Cc2ccccc2)c2ccccc12	inactive	inactive	inactive	Active	inactive	Active	Active	> 2 °C	Active	Active	inactive	inactive	
N=C(N)N/N=C/c1cccc(/C=C2/C(=O)Nc3ccc(Cl)cc32)c1	inactive	inactive	inactive	Active	inactive	Active	Active	> 2 °C	Active	Active	inactive	inactive	
N=C(N)N/N=C/c1cccc(/C=C2/C(=O)Nc3c2ccc2ccccc32)c1	inactive	inactive	inactive	Active	inactive	Active	Active	> 2 °C	Active	Active	inactive	inactive	
COc1cc2c(/C=N/NC(=N)N)c(Cl)[nH]c2cc1C	inactive	inactive	inactive	Active	inactive	Active	Active	> 2 °C	Active	Active	inactive	inactive	
N=C(N)N/N=C/c1c(-c2ccccc2)nc2nc(N)ccn12	inactive	inactive	inactive	inactive	inactive	inactive	inactive		inactive	inactive	inactive	inactive	Activity (Quadruplex DNA [13]): inactive; Activity (U2OS [16]): Active; Activity (U2OS [17]): Active; pIC50 (HeLa [18]): < 4.30; Activity (U2OS [19]): Active; pIC50 (HeLa [20]): < 4.00; Activity (U2OS [21]): Active; pIC50 (U2OS [22]): < 4.00; Activity [8]: inactive; Activity (Quadruplex DNA [14]): 15.3%; Activity (U2OS [23]): Active; Activity (Quadruplex DNA [15]): 10.1%; pIC50 (U2OS [24]): < 4.30
